Hits are enriched below; roughly 0.99% of the tested compounds scored in any of these assays.
Dyrk1A ADPGlo: Dyrk1A (rat) kinase inhibition. inhibition, % at 12.5 µM. 310,000 tested, 0.43% active. ADP-Glo luminescence, NFATc1 peptide; in the data active = inhibition above about 50%;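 also: plate controls were vehicle with enzyme for no effect and no enzyme for full effect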
GSK3B inh: inhibitors of human GSK3beta kinase. GST-GSK3beta kinase, ADP-Glo luminescence, 60 min; hits give low values. 300,000 tested, 0.038% active. P49841. AID 2097. activity score (negative = inhibition), % at 10 µM;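 active = more than half of replicate wells score below -50%, meaning over 50% inhibition versus plate controls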;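 also: 0% = median DMSO wells and -100% = median GW8510 positive control wells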
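Test system: GST-tagged human GSK3beta kinase, cell-free; evaluation: activity score scaled between in-plate DMSO and GW8510 controls; measured by: ADP-Glo luminescence; incubation: 60 min reaction, RT; benchmarks: DMSO and 20 µM GW8510; reagent: peptide substrate plus 25 µM ATP (final); medium: Tris/MgCl2 kinase buffer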
Arr AP2 block: inhibitors of human beta-arrestin and AP2 interaction. FITC-arrestin peptide / GST-AP2 beads, flow cytometry; AP2 beta2 appendage carries R879A mutation. inhibition, % at 10 µM. 340,000 tested, 0.31% active. AID 504490;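 active = inhibition above a set limit, near 3 SD of compounds lacking own fluorescence, cut at about 54% in these data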;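 also: plate controls were DMSO wells for no effect and 5 µM unlabelled arrestin peptide for full effect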
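Material – AP2 appendage R879A on GSH beads · Buffer or medium – PBS with 0.05% Tween 20 and 0.1% BSA · Probe or stimulus – fluorescein-tagged arrestin peptide at 50 nM final · Incubation – compound with beads 12 min RT, then probe 1 h RT · Detection – high-throughput flow cytometry of beads, ex 488, em 535 nm · Evaluation – percent response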
GSK3 alpha inh: blocks human GSK-3 alpha kinase | P49840 | ADP-Glo luminescence, 60 min | inhibition, % at 10 µM | 320,000 tested, 0.1% active | AID 2650;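 active = more than half of replicates show inhibition above 20%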;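 also: GST-tagged GSK-3 alpha with peptide substrate and 25 µM ATP; 0% = DMSO neutral wells and 100% = GW8510 positive control wells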
STK33 inh: inhibitors of human STK33 kinase; Q9BYT3; purified STK33, MBP phosphorylation, ADP-Glo luminescence; inhibition, % at 10 µM; 320,000 tested, 0.073% active;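 active = inhibition at or above 25%, using the most active replicate where run in duplicate; inactive = inhibition below 25%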
Rin1-Abl PPI inh: inhibitors of human Rin1-Abl protein interaction; TR-FRET Rin1/Abl binding, biochemical; P00519+Q13671; 360,000 tested, 0.4% active; inhibition, % at 7.35 µM; AID 588664; in the data active = inhibition above about 5%, passing the limit was not always enough
Target sequence (P00519 whole entry, looked up): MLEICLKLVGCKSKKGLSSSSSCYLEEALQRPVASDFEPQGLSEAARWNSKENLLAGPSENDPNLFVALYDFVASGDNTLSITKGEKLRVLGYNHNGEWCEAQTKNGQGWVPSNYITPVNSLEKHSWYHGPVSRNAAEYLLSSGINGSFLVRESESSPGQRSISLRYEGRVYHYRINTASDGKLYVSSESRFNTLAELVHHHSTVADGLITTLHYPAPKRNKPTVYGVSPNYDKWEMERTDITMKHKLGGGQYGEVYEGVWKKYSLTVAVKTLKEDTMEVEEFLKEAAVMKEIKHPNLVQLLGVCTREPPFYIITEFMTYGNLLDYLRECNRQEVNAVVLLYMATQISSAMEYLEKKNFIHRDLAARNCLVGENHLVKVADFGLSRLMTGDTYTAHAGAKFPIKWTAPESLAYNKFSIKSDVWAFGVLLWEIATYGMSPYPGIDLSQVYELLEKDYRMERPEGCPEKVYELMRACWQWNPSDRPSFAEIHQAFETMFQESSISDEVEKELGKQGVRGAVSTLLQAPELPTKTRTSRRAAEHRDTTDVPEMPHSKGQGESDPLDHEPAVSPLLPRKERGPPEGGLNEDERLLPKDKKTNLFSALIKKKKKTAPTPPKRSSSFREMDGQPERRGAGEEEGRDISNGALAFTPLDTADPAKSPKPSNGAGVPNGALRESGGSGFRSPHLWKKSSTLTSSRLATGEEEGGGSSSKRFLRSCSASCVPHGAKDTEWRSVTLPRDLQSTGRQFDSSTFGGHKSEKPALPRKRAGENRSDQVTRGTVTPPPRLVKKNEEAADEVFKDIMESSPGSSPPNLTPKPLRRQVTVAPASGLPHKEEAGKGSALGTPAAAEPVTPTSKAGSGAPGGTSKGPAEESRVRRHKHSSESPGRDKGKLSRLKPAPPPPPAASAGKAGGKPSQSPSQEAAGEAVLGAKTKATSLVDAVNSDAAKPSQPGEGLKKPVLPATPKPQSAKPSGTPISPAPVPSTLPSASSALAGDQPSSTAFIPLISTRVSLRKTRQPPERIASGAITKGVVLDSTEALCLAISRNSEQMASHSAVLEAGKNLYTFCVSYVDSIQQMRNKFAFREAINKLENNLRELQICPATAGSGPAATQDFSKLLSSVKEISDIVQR
Target sequence (Q13671 whole entry, looked up): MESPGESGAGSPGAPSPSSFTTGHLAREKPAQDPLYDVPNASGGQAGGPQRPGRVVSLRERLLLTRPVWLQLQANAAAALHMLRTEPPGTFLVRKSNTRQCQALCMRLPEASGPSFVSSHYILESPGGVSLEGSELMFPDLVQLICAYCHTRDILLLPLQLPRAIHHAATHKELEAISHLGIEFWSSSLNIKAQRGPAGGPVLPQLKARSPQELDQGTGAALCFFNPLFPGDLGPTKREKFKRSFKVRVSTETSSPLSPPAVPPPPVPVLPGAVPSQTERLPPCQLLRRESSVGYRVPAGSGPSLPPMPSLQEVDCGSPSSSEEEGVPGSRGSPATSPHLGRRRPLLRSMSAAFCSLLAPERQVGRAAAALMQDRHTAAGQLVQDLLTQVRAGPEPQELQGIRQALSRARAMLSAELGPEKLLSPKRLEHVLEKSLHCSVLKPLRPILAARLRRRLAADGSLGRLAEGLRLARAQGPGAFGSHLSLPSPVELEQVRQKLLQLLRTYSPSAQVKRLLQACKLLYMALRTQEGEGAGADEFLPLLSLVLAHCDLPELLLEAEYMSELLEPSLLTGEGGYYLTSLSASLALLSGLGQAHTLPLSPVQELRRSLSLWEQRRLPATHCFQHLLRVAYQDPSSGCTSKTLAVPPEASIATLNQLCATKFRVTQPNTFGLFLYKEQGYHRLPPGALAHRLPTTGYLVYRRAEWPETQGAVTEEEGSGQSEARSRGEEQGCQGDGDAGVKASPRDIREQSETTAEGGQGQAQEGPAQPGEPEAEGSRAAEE
Rin1 Abl conf: Rin1-Abl interaction inhibition confirmation. TR-FRET Rin1-Abl binding, purified proteins. inhibition, % at 7.35 µM. 1,300 tested, 49% active. shares compounds with Rin1-Abl PPI inh
GFP quench-1: counter-screen for Rin1-Abl inhibitors: GFP fluorescence quenchers; inhibition, % at 6.75 µM; inhibitors/quenchers counterscreen; AID 602125; 1,300 tested, 8.5% active; shares compounds with Rin1-Abl PPI inh;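 also: ABL1-eGFP fusion protein alone without its partner RIN1-SBP; 0% = protein with vehicle and 100% = wells lacking protein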
GFP quench DR: quenches GFP in dose response, Rin1-Abl counter-screen. IC50, µM. 230 tested, under 10 active. shares compounds with Rin1-Abl PPI inh. GFP fluorescence interference/quenching counterscreen; call rule not given here;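 also: ABL1-eGFP fusion protein alone without its RIN1 binding partner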
GFP quench-2: counter-screen for Rin1-Abl interaction inhibitors: GFP fluorescence quenching; IC50, µM; AID 602397; shares compounds with Rin1-Abl PPI inh; GFP fluorescence quenching counterscreen, biochemical; 25 tested, under 10 active; call rule not given here
Starred values were filed as active, the others as inactive; x = no result given. Rule as the data show it, unless noted: active = inhibition above about 6.5%; inactive = the rest.

SMILES	Dyrk1A ADPGlo	GSK3B inh	Arr AP2 block	GSK3 alpha inh	STK33 inh	Rin1-Abl PPI inh	Rin1 Abl conf	GFP quench-1	others
O=C1C=C2C=C[C@@H]3CC2(O1)[C@H]1CCCCN31	3	x	0	1	-1	-5	x	x
CCCC(C)C(=O)NC1CCSC1=O (stereo not given)	2	1	17	-5	0	4.9*	0	-1
CCOC(=O)N1CCC(NC(=O)CCc2nc(C3=CCN(C)CC3)no2)CC1	-6	4	12	x	0	70*	50*	0	GFP quench DR=>68;GFP quench-2=>68
CC(=O)OC1CCC2(C)C(=CC(=O)C3C2CCC2(C)C(OC(C)=O)CCC32)C1 (stereo not given)	0	x	39	x	x	4	x	x
CSCCC(c1nnnn1Cc1ccccc1)N1CCC(n2c(=O)[nH]c3ccccc32)CC1 (stereo not given)	x	x	x	x	x	5	x	x
COC(=O)C1=C(c2ccc(OC)c(OC)c2)C[C@@H]2CC[C@H]1N2C(=O)N1CCC(O)CC1	-15	x	0	-3	0	-2	x	x
O=c1[nH]c2ccccc2n1C1CCN(C(c2nnnn2C2CCCC2)C2CC2)CC1 (stereo not given)	x	x	x	x	x	31*	23*	0	GFP quench DR=>68
CSCCC(c1nnnn1C1CCCCC1)N1CCC(n2c(=O)[nH]c3ccccc32)CC1 (stereo not given)	x	x	x	x	x	53*	44*	-2	GFP quench DR=>68
O=c1[nH]c2ccccc2n1C1CCN(C(CCc2ccccc2)c2nnnn2C2CCCCC2)CC1 (stereo not given)	x	x	x	x	x	27*	14*	0
CC(C)(C)n1nnnc1C(CCc1ccccc1)N1CCC(n2c(=O)[nH]c3ccccc32)CC1 (stereo not given)	x	x	x	x	x	17*	11*	-1
Brc1ccc(Oc2cc(Br)c(Br)cc2Br)c(Br)c1	x	x	28	0	0	8.2*	13*	-2
COc1ccc(-n2c(O)c(C(C)=NCc3ccc4c(c3)OCO4)c(=O)[nH]c2=O)cc1	x	1	18	1	0	1	x	x
CSCCC(c1nnnn1C1CCCC1)N1CCC(n2c(=O)[nH]c3ccccc32)CC1 (stereo not given)	x	x	x	x	x	19*	20*	-2	GFP quench DR=>68
C[C@]12CC[C@H](O)CC1=CC(=O)C1C2CC[C@]2(C)C(=O)CCC12 (stereo not given in full)	9	x	9	0	-1	13*	6	-1
CC1CCN(CCc2nc3ccccc3[nH]2)CC1	-3	-16	6	-3	-2	-2	x	x
O=C(Cc1ccccc1)OCCN1CCCCC1	-9	3	6	-22	0	2	x	x
O=c1[nH]c2ccccc2n1C1CCN(C(c2nnnn2C2CCCCC2)C2CC2)CC1 (stereo not given)	x	x	x	x	x	74*	74*	-1	GFP quench DR=>68
CCCN1CCc2cccc3c2[C@H]1Cc1ccc(O)c(O)c1-3	4	-3	20	8	-1	12*	6	8.6*
NC(=O)C1(N2CCCCC2)CCN(Cc2ccccc2)CC1	-2	0	0	3	-2	7.9*	0	0
C[C@H](NC(=O)N1C[C@H]2C[C@@H](C1)c1cccc(=O)n1C2)C(=O)Nc1ccccc1F	12	-2	6	-3	1	2	x	x
O=c1[nH]c2ccccc2n1C1CCN(C(CCc2ccccc2)c2nnnn2Cc2ccccc2)CC1 (stereo not given)	x	x	x	x	x	1	x	x
Cc1cc(OCC(=O)N[C@H](C(=O)O)c2ccccc2)c2c3c(c(=O)oc2c1)CCC3	2	-6	5	4	1	-6	x	x
O=c1[nH]c(=O)n(-c2ccc(Br)cc2)c(O)c1C=NC(CO)(CO)CO	x	0	-4	-1	-2	6.0*	-1	-1

Screening data as filed in PubChem BioAssay.
